Laboratory results taken from ChEMBL document CHEMBL1125259, “Lipophilic glycosyl phosphotriester derivatives of AZT: synthesis, NMR transmembrane transport study, and antiviral activity” (1991).

Tests used:
Format in all cases: functional
[1] = molecular target: Human immunodeficiency virus type 1 reverse transcriptase (Human immunodeficiency virus 1) (UniProt Q72547); assay: Compounds were evaluated for anti-RT activity by MTT dose and % cell / viability was reported at 7 days of culture
Outline: (§1)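 HIV-1 was preincubated with compound at 25 µM for 60 min at 37 °C, pelleted, and added to CEM-C113 cells (1×10^5 cells/mL) for 60 min at 37 °C. Medium was then replaced without compound. At days 7 and 9, viability was read by MTT assay on 100 µL of cell suspension.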

[2] = molecular target: Human immunodeficiency virus type 1 reverse transcriptase (Human immunodeficiency virus 1) (UniProt Q72547); assay: Percent inhibition evaluated for anti-RT activity at 7 days of culture; parameters: concentration or dose not given beside the values; conditions: concentration not given here
Outline: (§2)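 HIV-1 (12 500 CCID50) was preincubated with compound at 25 µM final for 60 min at 37 °C, pelleted by ultracentrifugation and resuspended. RT was measured at once with poly(rA)-oligo(dT) and ³H-dTTP (1 h, 37 °C, cpm). Treated virus was then put on CEM-C113 cells for 60 min and replaced with compound-free medium. Supernatant RT was read at days 7 and 9.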

[3] = molecular target: Human immunodeficiency virus type 1 reverse transcriptase (Human immunodeficiency virus 1) (UniProt Q72547); assay: Percent inhibition evaluated for anti-RT activity at 0 days of culture; parameters: concentration or dose not given beside the values; conditions: concentration not given here; outline: as §2
[4] = molecular target: Human immunodeficiency virus type 1 reverse transcriptase (Human immunodeficiency virus 1) (UniProt Q72547); assay: Compound ability to inhibit the production of HIV reverse transcriptase (RT) in culture supernatant of CEM-CL13 on at 22 days at a concentration 0.2 uM
Outline: (§3)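 CEM-C113 cells in RPMI 1640 with 5% heat-inactivated FCS and polybrene (2 µg/mL) were plated at 1×10^5 cells/mL with compound in PBS, in triplicate, and infected with HIV-1 LAV-Bru. From day 7, every 3–4 days, fresh medium with or without drug was added and 50 µL supernatant was taken for RT microassay. The RT microassay used poly(rA)-oligo(dT) and (methyl-³H)dTTP for 1 h at 37 °C, with TCA precipitation, read as cpm/50 µL.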

[5] = molecular target: Human immunodeficiency virus type 1 reverse transcriptase (Human immunodeficiency virus 1) (UniProt Q72547); assay: Compound ability to inhibit the production of HIV reverse transcriptase (RT) in preinfected PBL (peripheral blood lymphocytes) at 14 days at a concentration 5 uM
Outline: (§4)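 PBL were infected with HIV-1 for 1 h at 37 °C, washed twice, and resuspended in complete medium with 10% interleukin-2 and anti-human α-interferon (1000 units/mL). Cells were plated at 1×10^6 cells/well with or without compound. At each time point, 50 µL supernatant was taken for RT assay ([³H]dTTP incorporation, cpm).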

[6] = test system: CCRF-CEM; assay: Concentration required to reduce the viability of uninfected cells (CEM-CL13) by 50% on day 11.; conditions: Homo sapiens, 264 h, read-out: CD50 (the source's name)
Outline: (§5)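 CEM-C113 cells (1×10^5 cells/mL) were infected with HIV-1 LAV-Bru or mock-infected, with compound dilutions in triplicate, for at least 7 days. Medium with or without drug was renewed every 3–4 days for longer runs. MTT absorbance was read at 540 nm. CD50 = 50% reduction of mock-infected absorbance; ED50 = dose giving 50% protection from CPE. Values are averages of at least two experiments.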

[7] = molecular target: Human immunodeficiency virus type 1 reverse transcriptase (Human immunodeficiency virus 1) (UniProt Q72547); assay: Percent inhibition measured as the production of HIV reverse transcriptase (RT) in culture supernatant of monocytic U937 on at 11 days at a concentration 1 uM
Outline: (§6)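 U937 cells in RPMI 1640 with 5% heat-inactivated FCS, penicillin, streptomycin and polybrene (2 μg/mL), 37 °C, 5% CO2. Infected with HIV-1 LAV-Bru; compounds diluted in PBS. 50 μL supernatant aliquots were assayed for RT: 1 h, 37 °C, pH 7.8, Mg2+, poly(rA)-oligo(dT), [3H]dTTP, TCA-pyrophosphate stop, filter counting. % inhibition = 100 − 100 × (treated cpm / virus-control cpm).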

[8] = molecular target: Human immunodeficiency virus type 1 reverse transcriptase (Human immunodeficiency virus 1) (UniProt Q72547); assay: Compound ability to inhibit the production of HIV reverse transcriptase (RT) in culture supernatant of CEM-CL13 on at 26 days at a concentration 0.2 uM; outline: as §3
[9] = molecular target: Human immunodeficiency virus type 1 reverse transcriptase (Human immunodeficiency virus 1) (UniProt Q72547); assay: Compound ability to inhibit the production of HIV reverse transcriptase (RT) in preinfected PBL (peripheral blood lymphocytes) at 7 days at a concentration 1 uM; outline: as §4
[10] = molecular target: Human immunodeficiency virus type 1 reverse transcriptase (Human immunodeficiency virus 1) (UniProt Q72547); assay: Compound ability to inhibit the production of HIV reverse transcriptase (RT) in culture supernatant of monocytic U937 on at 11 days at a concentration 1 uM
Outline: (§7)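 HIV-1-infected monocytic U937 cultures were kept up to 14 days with compound. Supernatant RT activity was measured as for CEM-C113, as [³H] cpm/50 µL. % inhibition = 100 − 100 × (cpm of treated samples / cpm of control virus).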

[11] = molecular target: Human immunodeficiency virus type 1 reverse transcriptase (Human immunodeficiency virus 1) (UniProt Q72547); assay: Compounds were evaluated for anti-RT activity by MTT dose and %protection was reported at 9 days of culture; outline: as §1
[12] = molecular target: Human immunodeficiency virus type 1 reverse transcriptase (Human immunodeficiency virus 1) (UniProt Q72547); assay: Compound ability to inhibit the production of HIV reverse transcriptase (RT) in culture supernatant of monocytic U937 on at 7 days at a concentration 1 uM; outline: as §7
[13] = molecular target: Human immunodeficiency virus type 1 reverse transcriptase (Human immunodeficiency virus 1) (UniProt Q72547); assay: Compound ability to inhibit the production of HIV reverse transcriptase (RT) in preinfected PBL (peripheral blood lymphocytes) at 10 days at a concentration 1 uM; outline: as §4
[14] = test system: CCRF-CEM; assay: Concentration required to reduce the viability of uninfected cells (CEM-CL13) by 50% on day 22.; conditions: Homo sapiens, 528 h, read-out: CD50 (the source's name); outline: as §5
[15] = molecular target: Human immunodeficiency virus type 1 reverse transcriptase (Human immunodeficiency virus 1) (UniProt Q72547); assay: Compounds were evaluated for anti-RT activity at 7 days of culture; outline: as §2
[16] = molecular target: Human immunodeficiency virus type 1 reverse transcriptase (Human immunodeficiency virus 1) (UniProt Q72547); assay: Compound ability to inhibit the production of HIV reverse transcriptase (RT) in culture supernatant of CEM-CL13 on at 7 days at a concentration 0.2 uM; outline: as §3
[17] = molecular target: Human immunodeficiency virus type 1 reverse transcriptase (Human immunodeficiency virus 1) (UniProt Q72547); assay: Compounds were evaluated for anti-RT activity at 9 days of culture; outline: as §2
[18] = molecular target: Human immunodeficiency virus type 1 reverse transcriptase (Human immunodeficiency virus 1) (UniProt Q72547); assay: Compound ability to inhibit the production of HIV reverse transcriptase (RT) in preinfected PBL (peripheral blood lymphocytes) at 7 days at a concentration 5 uM; outline: as §4
[19] = test system: CCRF-CEM; assay: Concentration that reduced by 50% the HIV induced CPE (cytopathic effect) on day 11.; conditions: Homo sapiens, 264 h, read-out: ED50 (the source's name); outline: as §5
[20] = test system: CCRF-CEM; assay: Concentration required to reduce the viability of uninfected cells (CEM-CL13) by 50% on day 19.; conditions: Homo sapiens, 456 h, read-out: CD50 (the source's name); outline: as §5
[21] = molecular target: Human immunodeficiency virus type 1 reverse transcriptase (Human immunodeficiency virus 1) (UniProt Q72547); assay: Compounds were evaluated for anti-RT activity by MTT dose and %protection was reported at 7 days of culture; outline: as §1
[22] = molecular target: Human immunodeficiency virus type 1 reverse transcriptase (Human immunodeficiency virus 1) (UniProt Q72547); assay: Percent inhibition measured as the production of HIV reverse transcriptase (RT) in culture supernatant of monocytic U937 on at 7 days at a concentration 1 uM; outline: as §6
[23] = molecular target: Human immunodeficiency virus type 1 reverse transcriptase (Human immunodeficiency virus 1) (UniProt Q72547); assay: Compound ability to inhibit the production of HIV reverse transcriptase (RT) in preinfected PBL (peripheral blood lymphocytes) at 21 days at a concentration 5 uM; outline: as §4
[24] = test system: CCRF-CEM; assay: Concentration that reduced by 50% the HIV induced CPE (cytopathic effect) on day 22.; conditions: Homo sapiens, 528 h, read-out: ED50 (the source's name); outline: as §5
[25] = molecular target: Human immunodeficiency virus type 1 reverse transcriptase (Human immunodeficiency virus 1) (UniProt Q72547); assay: Compounds were evaluated for anti-RT activity by MTT dose and %protection was reported at 13 days of culture
[26] = test system: CCRF-CEM; assay: Concentration that reduced by 50% the HIV induced CPE (cytopathic effect) on day 7.; conditions: Homo sapiens, 168 h, read-out: ED50 (the source's name); outline: as §5
[27] = molecular target: Human immunodeficiency virus type 1 reverse transcriptase (Human immunodeficiency virus 1) (UniProt Q72547); assay: Compound ability to inhibit the production of HIV reverse transcriptase (RT) in culture supernatant of monocytic U937 on at 14 days at a concentration 1 uM; outline: as §7

Cc1cn([C@H]2C[C@H](N=[N+]=[N-])[C@@H](COP(=O)(O)OCCO[C@H]3O[C@H](CO)[C@@H](O)[C@H](O)[C@@H]3O)O2)c(=O)[nH]c1=O
Cell viability [1]: 39% | inhibition [2]: 25% | inhibition [3]: 0% | Activity (c.p.m. 50ul-1) [4]: 27000 | Activity (c.p.m. 50ul-1) [5]: 471 | CC50 [6]: 28000 nM | inhibition [7]: 0% | Activity (c.p.m. 50ul-1) [8]: 70000 | Activity (c.p.m. 50ul-1) [9]: 923 | Activity (c.p.m. 50ul-1) [10]: 174000 | Protection [11]: 12% | Activity (c.p.m. 50ul-1) [12]: 306000 | Activity (c.p.m. 50ul-1) [13]: 4400 | CC50 [14]: 28000 nM | Activity (c.p.m. 50ul-1) [15]: 47000 | Activity (c.p.m. 50ul-1) [16]: 4400 | Activity (c.p.m. 50ul-1) [17]: 39000 | Activity (c.p.m. 50ul-1) [18]: 855 | EC50 [19]: 150 nM | CC50 [20]: 30000 nM | Protection [21]: 20% | inhibition [22]: 0% | Activity (c.p.m. 50ul-1) [23]: 3380 | EC50 [24]: 600 nM | Protection [25]: 7% | EC50 [26]: 160 nM | Activity (c.p.m. 50ul-1) [27]: 25000

CCCCCCCCCCCCCCCCOP(=O)(OC[C@H]1OC(O)[C@H](O)[C@@H](O)[C@@H]1O)OC[C@H]1OC(n2cc(C)c(=O)[nH]c2=O)C[C@@H]1N=[N+]=[N-] (stereo not given in full)
Cell viability [1]: 85% | inhibition [2]: 87% | inhibition [3]: 9% | Activity (c.p.m. 50ul-1) [4]: 45000 | Activity (c.p.m. 50ul-1) [5]: 157000 | CC50 [6]: 3000 nM | inhibition [7]: 53% | Activity (c.p.m. 50ul-1) [8]: 64000 | Activity (c.p.m. 50ul-1) [9]: 3490 | Activity (c.p.m. 50ul-1) [10]: 68000 | Protection [11]: 52% | Activity (c.p.m. 50ul-1) [12]: 66000 | Activity (c.p.m. 50ul-1) [13]: 26300 | CC50 [14]: 3200 nM | Activity (c.p.m. 50ul-1) [15]: 8000 | Activity (c.p.m. 50ul-1) [16]: 4500 | Activity (c.p.m. 50ul-1) [17]: 13000 | Activity (c.p.m. 50ul-1) [18]: 8210 | EC50 [19]: 180 nM | CC50 [20]: 3200 nM | Protection [21]: 81% | inhibition [22]: 73% | Activity (c.p.m. 50ul-1) [23]: 150000 | EC50 [24]: 800 nM | Protection [25]: 28% | EC50 [26]: 180 nM | Activity (c.p.m. 50ul-1) [27]: 4000

Cc1cn([C@H]2C[C@H](N=[N+]=[N-])[C@@H](COP(=O)(O)OC[C@H]3OC(O)[C@H](O)[C@@H](O)[C@@H]3O)O2)c(=O)[nH]c1=O (stereo not given in full)
Cell viability [1]: 50% | inhibition [2]: 70% | inhibition [3]: 0% | Activity (c.p.m. 50ul-1) [4]: 2200 | Activity (c.p.m. 50ul-1) [5]: 732 | CC50 [6]: 35000 nM | inhibition [7]: 0% | Activity (c.p.m. 50ul-1) [8]: 65000 | Activity (c.p.m. 50ul-1) [9]: 1010 | Activity (c.p.m. 50ul-1) [10]: 145000 | Protection [11]: 13% | Activity (c.p.m. 50ul-1) [12]: 158000 | Activity (c.p.m. 50ul-1) [13]: 771 | CC50 [14]: 35000 nM | Activity (c.p.m. 50ul-1) [15]: 19000 | Activity (c.p.m. 50ul-1) [16]: 1600 | Activity (c.p.m. 50ul-1) [17]: 28000 | Activity (c.p.m. 50ul-1) [18]: 890 | EC50 [19]: 160 nM | CC50 [20]: 38000 nM | inhibition [22]: 36% | Activity (c.p.m. 50ul-1) [23]: 373 | EC50 [24]: 900 nM | Protection [25]: 0% | EC50 [26]: 200 nM | Activity (c.p.m. 50ul-1) [27]: 17000
